Assay outcomes: PubChem, Broad Institute
dFosB act-1: mouse delta FosB homodimer activation. P13346. purified delta FosB, TAMRA-CDK5 oligo fluorescence polarization; percent of positive-control signal above neutral wells. activation, % at 25 µM. actives 0.99% (n = 340,000). AID 493131;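 active = mean activation above about 17%, with every replicate also reaching it, limit read from the data, passing the limit was not always enough; inconclusive = only one of the two conditions met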
Target sequence (P13346 whole entry, looked up): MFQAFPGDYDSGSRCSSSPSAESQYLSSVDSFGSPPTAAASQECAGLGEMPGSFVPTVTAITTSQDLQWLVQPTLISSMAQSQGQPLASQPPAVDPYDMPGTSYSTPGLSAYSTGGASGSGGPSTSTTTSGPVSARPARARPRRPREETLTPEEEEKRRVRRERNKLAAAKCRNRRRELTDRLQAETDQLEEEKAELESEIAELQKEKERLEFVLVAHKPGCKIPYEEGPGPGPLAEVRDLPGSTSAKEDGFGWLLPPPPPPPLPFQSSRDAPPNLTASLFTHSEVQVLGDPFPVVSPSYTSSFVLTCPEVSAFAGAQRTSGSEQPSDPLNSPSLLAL
CDK5 p35 inh: CDK5/p35 (human) kinase inhibition | Recombinant CDK5/p35, ADP-Glo luminescence, 60 min | inhibition, % at 10 µM | actives 0.01% (n = 330,000) | Q00535+Q15078 | AID 488839;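 active = highest replicate inhibition of at least 50% and at least 75% of replicates reaching 50%; inconclusive = only one of the two criteria met; inactive = both criteria failed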;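 also: plate controls were DMSO neutral control for no effect and GW8510 at 10 µM for full effect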
SR-BI DiI inh: blocks mouse SR-BI lipid uptake from DiI-HDL. ldlA[mSR-BI] CHO cells, DiI-HDL uptake fluorescence, 3 h. inhibition, % at 12.5 µM. actives 0.96% (n = 320,000);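 active = mean replicate inhibition of at least 70% and a set share of replicates each scoring 70 or more; inconclusive = meets just one of the two criteria; inactive = fails both criteria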;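 also: 0% = median of neutral control wells and 100% = median of positive control wells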
NSD2 HMT inh: NSD2 (human) methyltransferase inhibition | actives 0.54% (n = 310,000) | O96028 | NSD2 peptide methylation, AlphaScreen, 120 min | AID 743445 | inhibition, % at 12.5 µM
SR-BI DiI-HDL act: enhances SR-BI lipid uptake from DiI-HDL; activation, % at 12.5 µM; CHO ldlA[mSR-BI] cells, DiI-HDL uptake fluorescence, 3 h; 100 = double the neutral-control signal; actives 0.096% (n = 320,000);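 active = mean replicate activation of at least 60% and every replicate at or above 60%; inconclusive = mean or all-replicate condition met, but not both; inactive = mean below 60% and not all replicates reaching 60%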;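 also: 0% = median plate neutral-control signal and 100% = twice that signal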
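Material: SR-BI-overexpressing, LDLR-lacking CHO cells | Dosing: Single compound concentration, delivered by pin transfer | Probe or stimulus: Labelled HDL, 10 µg/mL | Signal: Bottom-read cell fluorescence after medium removal, ex 550/em 595 nm | Schedule: 3 h, 37 °C | Evaluation: HDL uptake via cellular fluorescence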
Dyrk1A ADPGlo: blocks rat Dyrk1A kinase activity | Q63470 | ADP-Glo luminescence, NFATc1 peptide | inhibition, % at 12.5 µM | actives 0.43% (n = 310,000) | AID 504441;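 also: plate controls were vehicle with enzyme for no effect and no enzyme for full effect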
dFosB act-2: activators of mouse delta FosB homodimer DNA binding | shares compounds with dFosB act-1 | purified delta FosB, TAMRA-CDK5 oligo fluorescence polarization; normalised: neutral wells 0, positive control 100 | activation, % at 24.9 µM | 2,400 tested, under 10 active | AID 588690;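 active = highest replicate activation at or above 34% and every replicate reaching that threshold; inconclusive = meets only one of the two criteria; inactive = meets neither criterion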;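 also: higher polarization means more probe DNA bound by delta FosB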
* hit, by the source's call; ? = inconclusive; / = no result shown. Hits are enriched below; roughly 2.5% of the tested compounds scored in any of these assays. Rule as the data show it, unless noted: active = inhibition above about 50%; inactive = the rest.

SMILES | dFosB act-1 | CDK5 p35 inh | SR-BI DiI inh | NSD2 HMT inh | SR-BI DiI-HDL act | Dyrk1A ADPGlo | dFosB act-2
COc1ccc(C(=O)Nc2c(N)nc(SCC(=O)Nc3ccc(NC(C)=O)cc3)[nH]c2=O)cc1OC | 4 | -2 | 0 | -1 | 0 | 0 | /
Cc1ccccc1N(C)C(=O)CN1CCN(c2nc(-c3ccccc3)cs2)CC1 | / | / | / | 12 | / | / | /
CCCOC(=O)c1cccc(NC(=O)COc2ccc([N+](=O)[O-])cc2)c1 | 19* | -2 | -7 | -2 | 7 | -7 | 3
CC(C)C[C@@H](CN1CCC[C@@H]1CN1C(=O)C(=O)NC[C@@H]1Cc1ccccc1)N1C[C@H](Cc2ccccc2)N(CC2CCCCCC2)C(=O)C1=O | 35* | 1 | 4 | / | -4 | / | 5
O=C(COC(=O)c1cc(S(=O)(=O)Nc2ccccc2Cl)ccc1O)Nc1nc2ccccc2s1 | 32* | -2 | -12 | 1 | 12 | / | 7
COc1ccc([N+](=O)[O-])cc1Nc1ncnc2ccccc12 | 38* | 2 | -9 | -2 | 9 | -3 | 2
O=C(CSc1nncs1)Nc1cccc2ccccc12 | -3 | 0 | -1 | -2 | 1 | 5 | /
Cc1ccc(NC(=O)C2CC(=O)n3c(nc4ccccc43)N2)cc1Cl (stereo unspecified) | 31* | -1 | -16 | -3 | 16 | -4 | -16
COc1ccc(CNC(=O)Cn2nc(-c3ccc4c(c3)OCCO4)ccc2=O)cc1 | -1 | 0 | -21 | 3 | 21 | 14 | /
Cc1ccc(-n2c(SCC(=O)Nc3ccc(S(=O)(=O)Nc4cc(C)nc(C)n4)cc3)nnc2-c2cccs2)cc1 | / | / | / | 11 | / | / | /
O=C(Nc1ccc(N2CCOCC2)cc1N1CCOCC1)c1ccc([N+](=O)[O-])cc1 | 0 | 0 | 6 | 0 | -6 | -1 | /
CCN(CC)S(=O)(=O)c1cccc(C(=O)Nc2nc3cc4c(cc3s2)OCCO4)c1 | 23* | 0 | 56 | -4 | -56 | 6 | -6
c1ccc(Nc2nc(-c3ccncc3)nc3ccccc23)cc1 | -12 | 0 | 52 | -2 | -52 | 2 | /
Cc1ccccc1NC(=O)[C@@H]1CCCN1S(=O)(=O)c1cccc2cccnc12 | / | / | / | -3 | / | / | /
C[C@H]1[C@H](N(Cc2ccccc2)Cc2ccccc2)CC[C@@]23CCCN2C(=O)CCC[C@@H]13 | / | / | / | 1 | / | / | /
CSc1nc2ccc3nc(NC(=O)C4COc5ccccc5O4)sc3c2s1 (stereo unspecified) | 70* | 1 | 28 | / | -28 | 43 | -1
O=C(CCN1C(=O)/C(=C/c2ccccc2)SC1=S)Nc1cccnc1 | -4 | -2 | -14 | 2 | 14 | -11 | /
O=C(Nc1nc(-c2cccnc2)cs1)c1ccccc1Cl | 24* | 2 | 18 | 0 | -18 | -8 | 7
N#Cc1cccc(CNCC(=O)N2CCC3(CC2)OCCO3)c1 | / | / | / | -3 | / | / | /
COc1cc(OC)c(N(C)S(=O)(=O)c2cccc(C(=O)Nc3nnc(C4CC4)s3)c2)cc1Cl | 63* | -1 | / | -4 | / | -2 | -7
Cc1ccc2nc(N(CCN(C)C)C(=O)c3ccc4ccccc4c3)sc2c1 | 26* | -1 | 22 | 0 | -22 | 0 | 6
Cc1ccc(NC(=O)c2sc3ncn(CC(=O)N4CCN(c5ccccn5)CC4)c(=O)c3c2C)cc1Cl | 35* | 0 | 68 | -1 | -68 | -2 | 1
COc1cc(C2C(C#N)=C(N)Oc3cc(C)n(CCc4ccccc4)c(=O)c32)cc2c1OCO2 (stereo unspecified) | 68* | 0 | 21 | 5 | -21 | 7 | 0
COc1ccc(S(=O)(=O)N2CCN(c3nc(-c4cccnc4)nc4ccccc34)CC2)cc1 | 18* | 0 | 15 | -1 | -15 | 0 | -1
O=C(Cc1ccc(-n2c(=O)c3sccc3n(CC(=O)Nc3ccccc3F)c2=O)cc1)NCc1ccco1 | 52* | 0 | / | 1 | / | 0 | 5
